# High-throughput results from PubChem BioAssay.
# Hits are enriched below; roughly 3.4% of the tested compounds scored in any of these assays.
# ANO1 activ – TMEM16A chloride channel activators or potentiators, primary screen, cell-based, HTS; HEK293 TMEM16A/YFP-H148Q/I152L, iodide quench fluorescence; hits give low values; B-score at 10 µM; 340,000 compounds, 0.3% hits; AID 623877, 2012;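 active means fluorescence-ratio B-score plate-corrected deviation score at least 3 library SD below zero, with starting fluorescence score within 5 deviations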;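 further: channel opened by trigger with iodide after compound preincubation; score built on the fluorescence ratio of max minus min over baseline; more negative score means more quench and so TMEM16A activation or potentiation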
# IMP-1 inhibitor – IMP-1 metallo-beta-lactamase inhibitors, primary screen, biochemical, epi-absorbance readout, Pseudomonas aeruginosa enzyme | metallo-beta-lactamase IMP-1 (Pseudomonas aeruginosa) | purified IMP-1, nitrocefin hydrolysis, epi-absorbance fluorescence | inhibition, % at 5.6 µM | 290,000 compounds, 0.45% hits | AID 1556, 2009;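 active means inhibition above the mean plus 3 SD of all compounds in the same screening run, cut at about 4.5% in these data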;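 further: 0% = IMP-1 with DMSO and 100% = DMSO wells lacking enzyme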
#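 Material – recombinant IMP-1 enzyme, purified · Amount – IMP-1 0.2 nM before substrate addition · Medium – HEPES buffer pH 7.1 with ZnSO4 and Brij 35 · Timing – 25 °C, 15 min preincubation, 25 min reaction · Measured by – plate fluorescence quenching by hydrolysis product, ex 480/em 530 nm · Read-out – percent enzyme inhibition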
# CHT inh – inhibitors of human choline transporter CHT | CHT-expressing cells, membrane potential dye, choline response; hits give low values | B-score at 10 µM | 310,000 compounds, 0.86% hits;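 active means B-score over 3 SD under the library average, and starting fluorescence ratio not unusually high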;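 further: choline stimulus applied at its EC90 after an EC20 pre-addition; B-score computed on integrated fluorescence ratio after choline addition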
# Target sequence (Q9GZV3 whole entry, looked up): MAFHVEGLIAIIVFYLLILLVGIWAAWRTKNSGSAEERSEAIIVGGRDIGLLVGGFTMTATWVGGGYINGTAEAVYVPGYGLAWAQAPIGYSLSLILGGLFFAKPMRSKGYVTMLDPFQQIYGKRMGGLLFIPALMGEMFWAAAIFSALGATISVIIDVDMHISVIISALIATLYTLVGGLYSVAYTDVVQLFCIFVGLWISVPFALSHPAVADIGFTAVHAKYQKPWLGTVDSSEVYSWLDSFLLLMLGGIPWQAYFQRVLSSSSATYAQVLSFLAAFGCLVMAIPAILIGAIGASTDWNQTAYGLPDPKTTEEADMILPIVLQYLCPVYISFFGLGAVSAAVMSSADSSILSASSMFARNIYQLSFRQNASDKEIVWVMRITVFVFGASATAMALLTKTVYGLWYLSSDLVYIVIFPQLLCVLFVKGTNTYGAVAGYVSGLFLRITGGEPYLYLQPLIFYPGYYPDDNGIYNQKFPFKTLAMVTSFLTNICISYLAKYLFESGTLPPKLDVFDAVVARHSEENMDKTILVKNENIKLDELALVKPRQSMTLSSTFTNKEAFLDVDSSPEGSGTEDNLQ
# VIM-2 inhibitor – VIM-2 metallo-beta-lactamase inhibitors, primary screen, biochemical, epi-absorbance readout, Pseudomonas aeruginosa enzyme; purified VIM-2, nitrocefin hydrolysis, epi-absorbance fluorescence; 290,000 compounds, 0.89% hits; inhibition, % at 5.6 µM;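 active means inhibition above the mean of all tested compounds plus 3 SD, cutoff set per screening run, cut at about 7.5% in these data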;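 further: red hydrolysis product quenches plate fluorescence so inhibitors raise well fluorescence; 0% = enzyme with DMSO and 100% = DMSO without enzyme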
# CHT PAM – CHT positive allosteric modulators, primary screen, cell-based, membrane potential dye, choline EC20; B-score at 10 µM; AID 488977, 2010; 310,000 compounds, 0.49% hits; CHT-expressing cells; hits give high values; LV-AA mutant CHT in HEK293 cells; High affinity choline transporter 1 (Homo sapiens), Q9GZV3;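 active means initial fluorescence not abnormally high and integrated response B-score, plate-corrected, over 3 SD above library mean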
# TMEM16A inh – TMEM16A chloride channel inhibitors, primary screen, cell-based, HTS | Anoctamin-1 (Mus musculus), Q8BHY3 | normalized B-score (activity score, 25-100; higher = stronger inhibition) at 10 µM | AID 588511, 2011 | 310,000 compounds, 1.2% hits | HEK293 TMEM16A/YFP iodide influx fluorescence, ionomycin;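 active means ratio plate-corrected score three or more library SD toward inhibition, starting fluorescence score within five deviations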;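 further: score derived from kinetic fluorescence span divided by baseline fluorescence per well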
# TMEM16A reconf – TMEM16A chloride channel inhibitors, confirmation, cell-based, re-confirmation | 2,300 compounds, 39% hits | shares compounds with TMEM16A inh | HEK293 TMEM16A/YFP-H148Q, iodide quench fluorescence; ionomycin added to raise cell calcium | inhibition, % at 10 µM | AID 652189, 2013;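 active means mean duplicate percent inhibition, scaled so buffer wells are 0 and the reference blocker 100, over three buffer SD above buffer mean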
# HEK293 Ca mobil – calcium mobilization in TMEM16A/YFP HEK293 cells, confirmation, counter-screen for TMEM16A inhibitor project; 2,300 compounds, 2% hits; calcium response (% of ionomycin), % at 10 µM; Fluo4 calcium mobilization; shares compounds with TMEM16A inh; AID 652231, 2013;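 active means duplicate-averaged calcium signal over 20% of the ionomycin maximum, relative to buffer baseline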;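 further: each well's signal is peak minus trough fluorescence divided by its pre-addition baseline; 0% = buffer wells and 100% = ionomycin wells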
# Parental YFP cnt – iodide YFP quench changes in parental YFP-HEK293, counter-screen for TMEM16A inhibitor project, cell-based. shares compounds with TMEM16A inh. ionomycin. YFP ratio F(max-min)/F0 at 10 µM. 2,300 tested, under 10 active;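 active means yellow fluorescent protein signal ratio exceeding the buffer control mean by over 5 SD of those controls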;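 further: ratio is mean of duplicate wells from kinetic YFP trace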
# ClC-1 inh – ClC-1 chloride channel inhibition, selectivity assay for TMEM16A inhibitor project, cell-based, voltage-dependent ClC-1. CHO ClC-1-YFP, iodide influx fluorescence quench; iodide control reads 0, buffer control 100. AID 652236, 2013. shares compounds with TMEM16A inh. 2,300 tested, under 10 active. ratio percent, % at 10 µM;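 active means duplicate-mean ratio percent above the mean of iodide-only control wells, which defines zero, plus 5 of their SD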;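 further: higher percent means stronger block of ClC-1 iodide influx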
# Numbers without * were called inactive; i = inactive; · = no result shown.
SMILES,ANO1 activ,IMP-1 inhibitor,CHT inh,VIM-2 inhibitor,CHT PAM,TMEM16A inh,TMEM16A reconf,HEK293 Ca mobil,Parental YFP cnt,ClC-1 inh
NC(=O)C(=O)N/N=C/c1c2ccccc2cc2ccccc12,i,-2,i,1,i,i,·,·,·,·
Cc1ccc(C)c(N2CC(C(=O)Nc3cc(C)on3)CC2=O)c1 (configuration not stated),i,0,i,0,i,i,·,·,·,·
COc1cc(CN(C)C(C)C(=O)Nc2ccc([N+](=O)[O-])cc2Cl)ccc1OC(F)F (configuration not stated),i,-3,i,-1,i,i,·,·,·,·
CC(NC(=O)c1ccco1)C(=O)N1CCN(c2cccc(C(F)(F)F)c2)CC1 (configuration not stated),i,·,·,·,·,·,·,·,·,·
CCCCOc1nc2ccccc2nc1NS(=O)(=O)c1ccc(F)cc1,i,-4,i,-3,i,25*,i,i,-0.99,-11
COC(=O)N(NC(=O)C(O)(c1ccccc1)c1ccccc1)c1ccccc1,i,-3,i,-2,i,i,·,·,·,·
Cc1ccc(Nc2nc(-c3c(C)nc4ccccn34)cs2)cc1,i,-2,i,-1,i,25*,32%*,i,-1.4,-16
COc1cc(S(=O)(=O)NC2CCSc3ccccc32)ccc1NC(C)=O (configuration not stated),i,0,i,2,i,i,·,·,·,·
CCOc1ccc(CCNC(=O)c2ccc(N3CCCC3=O)cc2)cc1OCC,i,-4,i,-1,i,25*,i,i,-1.2,-10
COCCN(C(=O)c1ccc(N(C)S(=O)(=O)c2ccc(C)cc2)cc1)c1c(N)n(CC(C)C)c(=O)[nH]c1=O,i,·,·,·,·,·,·,·,·,·
CCn1cc(C(=O)NCCC(=O)NCCCO)c(=O)c2cc3c(cc21)OCO3,i,-1,i,1,i,i,·,·,·,·
COCCN(C(=S)Nc1ccc(C(C)C)cc1)C(C)c1cccs1 (configuration not stated),i,0,i,-3,i,25*,i,i,-0.85,-13
CCc1ccc(-c2nc(CSCC(=O)N3CCN(c4ncccn4)CC3)c(C)o2)cc1,i,-1,i,1,i,25*,i,i,-1,-11
CNC(=O)c1c(NC(=O)c2ccc(S(=O)(=O)N3CCCc4ccccc43)cc2)sc2c1CCN(C)C2,i,0,i,-1,i,i,i,i,-0.85,-2
COCCNC(=O)c1noc2c1CCc1cc(OC)ccc1-2,i,-1,i,-1,i,i,·,·,·,·
CN(c1ccccc1)C(c1ccc(F)cc1)c1nnnn1C1CCCC1 (configuration not stated),i,-3,i,-3,i,i,i,i,-0.92,-13
COc1ccc(-c2noc(CCC(=O)N3CCN(c4cc(C)ccc4C)CC3)n2)cc1,i,-3,i,-4,i,100*,i,i,-0.94,-4
COc1ccc2[nH]cc(CCNS(=O)(=O)c3ccc(F)cc3)c2c1,i,-1,i,-1,i,25*,i,i,-1,-8
C=CCC[C@@H](Cc1ccc(F)cc1)C(=O)OC[C@H](C)NC(=O)[C@@H](CC=C)CC(=O)N[C@@H](CO)Cc1ccccc1,i,·,·,·,·,·,·,·,·,·
Cc1nc(NCCc2ccccc2)c2oc3ccccc3c2n1,i,-3,i,-1,6.3*,25*,i,i,-1,-24
COc1ccc(Cc2noc(CN3CCN(c4ccc(Cl)cn4)CC3)n2)cc1OC,i,-3,i,-3,i,100*,28%*,i,-0.99,6
CCC1(c2ccc(F)cc2)NC(=O)N(CC(=O)NCc2ccccc2Cl)C1=O (configuration not stated),i,1,i,2,i,i,·,·,·,·
COc1ccc2c(c1)CCCN2C(N)=O,i,-3,i,-1,i,i,·,·,·,·
COc1ccc(Oc2ccc3c(C(F)(F)F)cc(C(F)(F)F)nc3n2)cc1,i,-2,i,-1,i,i,·,·,·,·
C/C(=N\NC(=O)c1cccc2ccccc12)c1ccccn1,i,-3,·,5,·,·,·,·,·,·
SMILES,ANO1 activ,IMP-1 inhibitor,CHT inh,VIM-2 inhibitor,CHT PAM,TMEM16A inh,TMEM16A reconf,HEK293 Ca mobil,Parental YFP cnt,ClC-1 inh
Cc1ccc(-c2nc(CS(=O)(=O)CC(=O)N3CCc4ccccc4C3)c(C)o2)cc1,i,-2,i,-4,i,25*,26%*,i,-0.9,-10
COc1ccc(C(CNC(=O)COc2ccc(Cl)c(C)c2)N2CCCCC2)cc1 (configuration not stated),i,-1,i,-3,i,i,·,·,·,·
COc1ccc(NC(=O)c2ccccc2NC(=O)c2ccccc2C(=O)O)c(OC)c1,i,0,i,-2,i,i,·,·,·,·
C(/C=C/c1ccccc1)=N/N1CCN(c2ccccc2)CC1,i,-4,i,-1,i,25*,i,i,-0.93,-12
CCOC(=O)C1=C(C)N=c2s/c(=C/c3ccc(OCC(=O)O)cc3)c(=O)n2C1c1ccc(F)cc1 (configuration not stated),i,0,i,-2,i,i,i,30%*,-0.86,-16
Cc1ccccc1C(=O)N1CCN=C1SCc1ccc([N+](=O)[O-])cc1,i,1,i,3,i,i,·,·,·,·
Cc1noc(C)c1CSc1nc2ccccc2nc1NS(=O)(=O)c1ccc(Cl)cc1,i,0,i,0,i,100*,29%*,i,-0.72,-8
Cc1noc(C)c1COC(=O)c1cccc(S(=O)(=O)N2CCCCCC2)c1,i,1,i,1,i,25*,i,i,-0.81,-20
Cc1c(N=C/C=C/c2ccccc2)c(=O)n(-c2ccccc2)n1C,i,0,i,0,i,25*,i,i,-0.97,-8
O=C(NC1CCCCC1)C1CC(=O)N(Cc2ccccc2)C1 (configuration not stated),i,-2,i,-4,i,i,·,·,·,·
